Laboratory results published in PubChem BioAssay AID2529 (Broad Institute, 2010).
Calls of active or inactive are those of the source.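 The calls were made as follows: active = inhibition at 30 µM, averaged over replicates, above 50% in every run; inconclusive = inhibition above 50% in some runs but not others; inactive = inhibition at most 50% in every run.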

Tested on: human washed platelets, PMA-induced P-selectin, flow cytometry
Assay: inhibitors of PMA-stimulated platelet P-selectin exposure, confirmation, selectivity assay, cell-based, fluorescence, flow cytometry, platelets (AID 2529)
Settings: at 30 µM, stronger effect = higher value
Outline: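 Test system: platelets. Doses: single compound dose of 30 µM. Times: compound pre-treatment 20 min, PMA stimulation 15 min, antibody labeling 20 min. Measured by: flow cytometry, PE anti-P-selectin.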

SMILES | inhibition | inhibition (measured here: second run average inhibition) [%]
CCCC(=O)Nc1cccc(NC(=O)c2ccccc2Br)c1 | 13% (inactive) | 
O=C(Nc1cccc(NC(=O)c2ccccc2Cl)c1)c1ccco1 | 17% (inactive) | 8
